From ChEMBL document CHEMBL1629493, “Synthesis and cytostatic activity of purine nucleosides derivatives of allofuranose” (Eur J Med Chem, 2010)

Key:
Type in all cases: functional, cell-based
MCF7 = experiment: Cytostatic activity against human MCF7 cells after 96 hrs by colorimetric microculture assay; conditions: MCF7, 96 h
Summary of the method: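 MCF-7 cells at 10⁴ per well, preincubated 24 h, then treated at 37 °C for 96 h with varying doses dissolved in DMSO alongside DMSO controls. Read-out: MTT colorimetry at 595 nm, viability as a fraction of control absorbance. IC50 fitted from concentration-effect curves; three experiments, mean with standard deviation.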

HeLa = experiment: Cytostatic activity against human HeLa 229 cells after 48 hrs by colorimetric microculture assay
Summary of the method: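 HeLa-229 cells plated at 4 × 10³ per well and cultured 24 h before treatment at 37 °C for 48 h with varying doses in DMSO, DMSO controls included. MTT colour measured at 595 nm. Percent viability relative to control; IC50 from concentration-effect curves. Mean of three experiments, SD given.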

HL-60 = experiment: Cytostatic activity against human HL60 cells after 24 hrs by colorimetric microculture assay; conditions: HL-60, 24 h
Summary of the method: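 MTT assay: HL-60 cells seeded at 10⁴ per well, grown 24 h in culture medium, then exposed at 37 °C for 24 h to varying doses of compounds dissolved in DMSO, with DMSO controls. Absorbance read at 595 nm. Viability taken as treated over control absorbance. IC50 derived from concentration-effect curves; means of three experiments with standard deviation.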

Structure (SMILES) | IC50 (MCF7) [µM] | IC50 (HeLa) [µM] | IC50 (HL-60) [µM]
OC[C@@H](O)[C@H]1O[C@@H](n2cnc3c(Cl)nc(Cl)nc32)[C@H](O)[C@@H]1O | 54.2 | 47.1 | > 100
CNc1nc(Cl)nc2c1ncn2[C@@H]1O[C@H]([C@H](O)CO)[C@@H](O)[C@H]1O | > 100 | > 100 | > 100
CCOc1nc(Cl)nc2c1ncn2[C@@H]1O[C@H]([C@H](O)CO)[C@@H](O)[C@H]1O | > 100 | > 100 | > 100
CC(=O)OC[C@@H](OC(C)=O)[C@H]1O[C@@H](n2cnc3c(Cl)ncnc32)[C@H](OC(C)=O)[C@@H]1OC(C)=O | > 100 | > 100 | 79.3
CC(=O)OC[C@@H](OC(C)=O)[C@H]1O[C@@H](n2cnc3c(-c4ccccc4)ncnc32)[C@H](OC(C)=O)[C@@H]1OC(C)=O | > 100 | > 100 | > 100
CC(=O)OC[C@@H](OC(C)=O)[C@H]1O[C@@H](n2cnc3c(Cl)nc(Cl)nc32)[C@H](OC(C)=O)[C@@H]1OC(C)=O | 22.4 | 24.2 | 16.1
CC(=O)OC[C@@H](OC(C)=O)[C@H]1O[C@@H](n2cnc3c(N)nc(Cl)nc32)[C@H](OC(C)=O)[C@@H]1OC(C)=O | > 100 | > 100 | > 100

Second part, the molecule after the results:

IC50 (MCF7) [µM] | IC50 (HeLa) [µM] | IC50 (HL-60) [µM] | Structure (SMILES)
> 100 | > 100 | > 100 | OC[C@@H](O)[C@H]1O[C@@H](n2cnc3c(Cl)ncnc32)[C@H](O)[C@@H]1O
> 100 | > 100 | > 100 | Nc1ncnc2c1ncn2[C@@H]1O[C@H]([C@H](O)CO)[C@@H](O)[C@H]1O
> 100 | > 100 | > 100 | Nc1nc(Cl)nc2c1ncn2[C@@H]1O[C@H]([C@H](O)CO)[C@@H](O)[C@H]1O
> 100 | > 100 | > 100 | CNc1ncnc2c1ncn2[C@@H]1O[C@H]([C@H](O)CO)[C@@H](O)[C@H]1O
> 100 | > 100 | > 100 | OC[C@@H](O)[C@H]1O[C@@H](n2cnc3c(-c4ccccc4)ncnc32)[C@H](O)[C@@H]1O
36.3 | 36.3 | 45 | CC(=O)O[C@H]1[C@@H](OC(C)=O)[C@H](n2cnc3c(Cl)nc(Cl)nc32)O[C@@H]1[C@H](O)CO
